Test results as given in ChEMBL document CHEMBL4622928, “Discovery of 5-(4-methylpiperazin-1-yl)-2-nitroaniline derivatives as a new class of SIRT6 inhibitors” (Bioorg Med Chem Lett, 2020).

How the values were obtained:
Histone deacetylase 1 = Histone deacetylase 1 (Homo sapiens, UniProt Q13547); test: Inhibition of HDAC1 (unknown origin)
In short: (§1)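 Each deacetylase was run in a Fluor de Lys (FDL) fluorogenic deacetylation assay as a selectivity screen, with compound tested at concentrations up to 200 μM. IC50 was estimated from the dose-response.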

[1] = target: T1, Polyamine deacetylase HDAC10 (Homo sapiens, UniProt Q969S8); test: Inhibition of HDAC10 (unknown origin); in short: as §1
T1 sequence (Q969S8 whole entry): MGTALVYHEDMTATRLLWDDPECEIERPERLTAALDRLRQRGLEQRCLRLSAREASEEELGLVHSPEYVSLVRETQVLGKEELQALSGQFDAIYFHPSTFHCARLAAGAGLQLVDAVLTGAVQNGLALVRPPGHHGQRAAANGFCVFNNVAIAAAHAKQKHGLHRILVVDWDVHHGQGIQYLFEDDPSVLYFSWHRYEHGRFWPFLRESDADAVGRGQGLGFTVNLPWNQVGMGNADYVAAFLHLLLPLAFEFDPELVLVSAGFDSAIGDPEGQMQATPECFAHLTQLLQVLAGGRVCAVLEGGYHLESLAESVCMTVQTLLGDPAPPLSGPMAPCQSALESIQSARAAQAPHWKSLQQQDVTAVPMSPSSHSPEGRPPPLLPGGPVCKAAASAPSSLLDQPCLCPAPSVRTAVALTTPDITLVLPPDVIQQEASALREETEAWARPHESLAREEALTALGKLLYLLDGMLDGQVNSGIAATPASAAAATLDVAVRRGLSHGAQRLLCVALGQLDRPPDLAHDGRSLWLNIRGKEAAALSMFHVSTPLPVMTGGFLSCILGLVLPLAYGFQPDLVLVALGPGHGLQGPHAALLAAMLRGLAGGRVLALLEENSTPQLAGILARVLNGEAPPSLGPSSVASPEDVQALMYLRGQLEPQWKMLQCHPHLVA

Histone deacetylase 1, sequence (Q13547 whole entry): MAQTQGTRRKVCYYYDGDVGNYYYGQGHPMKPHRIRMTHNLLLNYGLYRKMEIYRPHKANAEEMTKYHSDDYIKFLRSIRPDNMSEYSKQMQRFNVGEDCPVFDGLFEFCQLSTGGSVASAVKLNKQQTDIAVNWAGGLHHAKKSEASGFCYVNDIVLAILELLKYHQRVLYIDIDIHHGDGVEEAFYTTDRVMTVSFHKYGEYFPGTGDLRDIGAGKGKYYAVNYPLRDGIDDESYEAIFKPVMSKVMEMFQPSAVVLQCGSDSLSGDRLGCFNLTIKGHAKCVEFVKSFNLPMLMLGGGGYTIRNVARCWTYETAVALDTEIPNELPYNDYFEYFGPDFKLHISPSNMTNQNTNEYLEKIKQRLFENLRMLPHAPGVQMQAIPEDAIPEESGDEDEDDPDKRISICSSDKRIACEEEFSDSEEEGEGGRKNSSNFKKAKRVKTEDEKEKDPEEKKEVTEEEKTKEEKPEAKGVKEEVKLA

Compound: CN1CCN(c2ccc([N+](=O)[O-])c(N)c2)CC1
- IC50 (Histone deacetylase 1): > 200 µM
- IC50 [1]: > 200 µM
